Measured values reported in article PMC3449281 (Chemistry & biology, 2012).
Entries after “also recorded” stand apart in the source; their conditions may differ.

Assays:
[1] = biological target: purified firefly luciferase (FLuc) (Photinus pyralis, UniProt P08659); assay: Mode of inhibition; type: biochemical; conditions: IC50 shift with 1 mM D-LH2, 1 mM ATP or high CoASH
In short: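 Purified P. pyralis FLuc was run in the standard luciferase assay (10 μM ATP and D-LH2, the KM levels). Test compounds were given as 12-point titrations, 57.5 μM to 0.3 nM final. One substrate was kept at KM and the other saturating (1 mM ATP or 1 mM D-luciferin), or 500 μM CoASH was added. Fold shift = IC50 at high substrate / IC50 at KM. There were three separate tests, each in duplicate.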

miR-21 FLuc assay = assay: miR-21 FLuc cell-based reporter gene assay; conditions: 48-hour incubation with compound
In short: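 The cell-based reporter expresses wild-type FLuc and was optimized to detect increases in FLuc signal. Cells were exposed to test compound for 48 h. Unlike the read-through assay, there was no wash step before the detection reagent was added. Concentration–response curves were recorded.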

purified RLuc = biological target: T1, purified RLuc (Renilla reniformis, UniProt P27652); conditions: highest concentration tested = 57.5 μM
T1 sequence (P27652 1-311): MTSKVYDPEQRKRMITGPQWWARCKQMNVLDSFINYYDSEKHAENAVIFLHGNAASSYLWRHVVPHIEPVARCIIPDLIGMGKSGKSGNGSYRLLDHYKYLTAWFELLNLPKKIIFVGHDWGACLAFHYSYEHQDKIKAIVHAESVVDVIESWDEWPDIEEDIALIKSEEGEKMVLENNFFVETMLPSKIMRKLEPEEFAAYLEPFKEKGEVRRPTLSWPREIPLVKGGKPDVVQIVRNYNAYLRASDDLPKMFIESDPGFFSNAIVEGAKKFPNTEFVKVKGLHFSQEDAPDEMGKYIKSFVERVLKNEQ

Chain of purified firefly luciferase (FLuc) (P08659 whole entry): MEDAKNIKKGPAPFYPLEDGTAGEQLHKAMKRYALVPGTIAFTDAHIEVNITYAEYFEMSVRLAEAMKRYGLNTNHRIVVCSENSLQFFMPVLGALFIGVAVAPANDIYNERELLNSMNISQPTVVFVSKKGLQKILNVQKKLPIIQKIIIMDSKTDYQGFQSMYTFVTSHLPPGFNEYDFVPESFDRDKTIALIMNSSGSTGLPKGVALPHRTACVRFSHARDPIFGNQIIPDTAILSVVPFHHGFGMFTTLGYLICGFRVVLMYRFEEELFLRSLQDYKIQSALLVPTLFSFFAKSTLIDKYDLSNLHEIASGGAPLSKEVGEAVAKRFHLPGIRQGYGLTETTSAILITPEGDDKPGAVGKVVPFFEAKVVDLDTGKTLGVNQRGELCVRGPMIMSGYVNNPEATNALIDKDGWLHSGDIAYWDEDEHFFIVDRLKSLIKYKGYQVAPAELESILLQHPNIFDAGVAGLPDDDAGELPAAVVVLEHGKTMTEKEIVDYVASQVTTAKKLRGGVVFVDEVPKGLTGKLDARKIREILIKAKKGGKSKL

| SMILES | Mode of inhibition (substrate competition) [1] | Activity in RLuc assay (purified RLuc) | also measured |
| --- | --- | --- | --- |
| Cn1c(NN=Cc2cc3ccccc3nc2Cl)nc2ccccc21 [CID:4216593] | competitive with both D-LH2 and ATP; also recorded: significantly reduced by either ATP or D-LH2 | – | – |
| COc1ccc(-c2nc3ccccc3s2)cc1O [CID: 976322] | ATP was found to enhance inhibitor binding | – | – |
| CC(C)(C)C(=O)Nc1ccc(-c2nc3ccccc3s2)cc1 [CID: 16015828] | – | – | Effect on FLuc signal in cell-based miR-21 assay (miR-21 FLuc assay): strong activation |
| CC(=NNC(=O)c1ccccc1NC(=O)c1ccc(Cl)cc1)c1ccncc1 [CID: 16193026] | only ATP | – | – |
| O=C(Nc1ccccc1C(=O)O)c1cccc(S(=O)(=O)Nc2ccc(Br)cc2)c1 [compound 1087370] | – | RLuc-active | – |
| O=C(Nc1ccccc1C(=O)O)c1cc(S(=O)(=O)Nc2cccc(F)c2)ccc1Cl [compound 1105141] | – | RLuc-active | – |
